Test results: ChEMBL document CHEMBL3259667, “Bis-aryloxadiazoles as effective activators of the aryl hydrocarbon receptor” (Bioorg Med Chem Lett, 2014); call rule not given here

Tests used:
Type in all cases: cell-based
[1] = target: T1, Aryl hydrocarbon receptor (Mus musculus, UniProt P30561); assay: Agonist activity at AHR in mouse HC11 cells assessed as upregulation of Cyp1a1 gene expression at 10 uM after 48 hrs by RT-PCR analysis relative to control; settings: hc11, 48 h
T1 sequence (P30561 whole entry): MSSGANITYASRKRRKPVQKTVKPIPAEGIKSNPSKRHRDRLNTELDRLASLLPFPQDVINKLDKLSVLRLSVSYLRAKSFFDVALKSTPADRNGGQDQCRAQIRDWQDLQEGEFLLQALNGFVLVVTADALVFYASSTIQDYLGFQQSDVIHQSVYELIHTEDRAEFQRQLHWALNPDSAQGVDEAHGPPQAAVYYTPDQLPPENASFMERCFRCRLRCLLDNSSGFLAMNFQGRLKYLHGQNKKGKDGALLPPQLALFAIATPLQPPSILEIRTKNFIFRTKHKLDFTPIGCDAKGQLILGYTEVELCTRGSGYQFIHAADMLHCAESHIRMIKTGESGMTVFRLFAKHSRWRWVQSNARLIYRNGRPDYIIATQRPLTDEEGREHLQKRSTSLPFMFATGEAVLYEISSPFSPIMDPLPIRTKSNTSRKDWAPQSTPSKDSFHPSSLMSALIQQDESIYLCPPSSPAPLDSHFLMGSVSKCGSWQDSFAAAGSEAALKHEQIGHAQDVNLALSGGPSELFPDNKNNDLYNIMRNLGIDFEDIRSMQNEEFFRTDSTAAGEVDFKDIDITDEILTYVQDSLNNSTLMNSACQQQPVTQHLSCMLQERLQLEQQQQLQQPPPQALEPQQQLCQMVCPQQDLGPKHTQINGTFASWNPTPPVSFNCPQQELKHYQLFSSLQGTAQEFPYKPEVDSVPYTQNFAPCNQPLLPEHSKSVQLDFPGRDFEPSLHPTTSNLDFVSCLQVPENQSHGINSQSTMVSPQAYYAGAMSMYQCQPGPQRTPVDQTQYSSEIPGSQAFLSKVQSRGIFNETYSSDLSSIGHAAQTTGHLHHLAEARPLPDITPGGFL
Summary of the method: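 HC11 mammary epithelial cells were exposed for 48 hours to 10 μM compound. Expression of the AHR target gene Cyp1a1 served as the activity read-out.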

[2] = target: T1, Aryl hydrocarbon receptor; assay: Agonist activity at AHR in FVB/N mouse primary mammary epithelial cells assessed as upregulation of desmoglein-3 protein level at 10 nM after 144 hrs by Western blot analysis in presence of FGF2; settings: epithelial cell, 0.01 µM
[3] = target: T1, Aryl hydrocarbon receptor; assay: Agonist activity at AHR in FVB/N mouse primary mammary epithelial cells assessed as upregulation of desmoglein-3 protein level at 10 uM after 144 hrs by Western blot analysis in presence of FGF2; settings: epithelial cell

Row | SMILES | Activity [1] | Activity [2] | Activity [3]
1 | COC(=O)Oc1ccc(-c2nc(-c3ccccc3)no2)c([N+](=O)[O-])c1 | 0.39% |  | 
2 | COC(=O)c1cccc(-c2noc(-c3ccccc3F)n2)c1 | 0.29% |  | 
3 | COC(=O)c1cccc(-c2noc(-c3ccc(Cl)cc3Cl)n2)c1 | 0.18% |  | 
4 | C#CCOc1ccc(-c2noc(-c3ccc(Cl)cc3Cl)n2)cc1 | 0.66% |  | 
5 | COc1ccc(-c2nc(-c3ccccc3)no2)c([N+](=O)[O-])c1 | 0.42% |  | 
6 | C#CCOc1ccc(-c2noc(-c3ccc(Cl)cc3N)n2)cc1 | 0.38% |  | 
7 | C=CCOc1ccc(-c2noc(-c3ccc(Cl)cc3N)n2)cc1 | 0.62% |  | 
8 | Clc1ccc(-c2nc(-c3ccncc3)no2)c(Cl)c1 | 0.37% |  | 
9 | O=[N+]([O-])c1cc(O)ccc1-c1nc(-c2ccccc2)no1 | 0.25% |  | 
10 | Clc1ccc(-c2nc(-c3ccccc3Cl)no2)c(Cl)c1 | 5.91% |  | 
11 | Clc1cccc(-c2noc(-c3ccc(Cl)cc3Cl)n2)c1 | 1.59% |  | 
12 | Clc1cc2c(cc1Cl)Oc1cc(Cl)c(Cl)cc1O2 [2,3,7,8-TETRACHLORODIBENZO-P-DIOXIN] |  | Active | 
13 | O=[N+]([O-])c1cc(Cl)ccc1-c1nc(-c2ccncc2)no1 | 8.25% |  | 
14 | C#CCOc1ccc(-c2noc(-c3ccc(Cl)cc3[N+](=O)[O-])n2)cc1 | 0.29% |  | 
15 | FC(F)(F)c1cccc(-c2noc(-c3ccc(Cl)cc3Cl)n2)c1 | 1.84% |  | Not Active
16 | Nc1cc(Cl)ccc1-c1nc(-c2ccccc2)no1 | 638.8% |  | Active
17 | C#CCOc1ccc(-c2nc(-c3ccccc3)no2)c([N+](=O)[O-])c1 | 2.43% |  | 
18 | Clc1ccc(-c2nc(-c3ccccc3)no2)c(Cl)c1Cl | 25.79% |  | Not Active
19 | Clc1ccc(-c2nc(-c3ccncc3)no2)c(Cl)c1Cl | 0.53% |  | 
20 | Clc1ccc(-c2noc(-c3ccc(Cl)cc3Cl)n2)cc1 | 8.15% |  | 
21 | Clc1ccc(-c2nc(-c3ccccc3)no2)c(Cl)c1 | 128.53% |  | Active
22 | CC(=O)Oc1ccc(-c2nc(-c3ccncc3)no2)c([N+](=O)[O-])c1 | 0.35% |  | 
23 | O=[N+]([O-])c1cc(F)ccc1-c1nc(-c2ccccc2)no1 | 122.64% |  | Active
24 | Nc1cc(C(F)(F)F)ccc1-c1nc(-c2ccccc2)no1 | 58.63% |  | Active
25 | O=C(O)c1cccc(-c2noc(-c3ccccc3F)n2)c1 [ATALUREN] | 3.71% |  | 
26 | O=[N+]([O-])c1cc(C(F)(F)F)ccc1-c1nc(-c2ccccc2)no1 | 0.36% |  | 
